Measurements as given in publication PMC8892681 (ACS Omega, 2022).
Entries after “also recorded” stand apart in the source; their conditions may differ. Where two headings read alike, the source gives them in different places.

Experiments:
C. difficile = assay: MIC by broth microdilution against C. difficile; format: cell-based, Clostridioides difficile
VREfm [1] = assay: MIC by broth microdilution against E. faecium; format: cell-based, Enterococcus faecium; details: for fold loss in activity against E. faecium: compared with analogue 1
[2] = Pharmacokinetics and urinary/faecal recovery after oral administration in rats; format: in vivo, Sprague Dawley rats; details: 30 mg/kg; for AUC(0-inf) / Cmax / Tmax / half-life: male, Sprague Dawley, rat, plasma, po; for % dose in urine (0–48 h): unchanged compound, male Sprague Dawley rats, oral, mean ± SD n = 3
human erythrocytes [3] = assay: Haemolysis assay; format: cell-based; details: 1 h, 37 °C
Summary of the method: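 Human whole blood collected in K2-EDTA and pelleted at 500 g for 5 min. RBCs washed twice in saline and once in PBS, then diluted 1:50 in PBS. Test compound made at 20× in DMSO and added 1:20 (final 0.125−128 mg/L). Incubated 1 h at 37 °C. Controls were DMSO vehicle and 1% (v/v) Triton X-100. After centrifugation at 500g, supernatant A450 was read. Three biological replicates.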

[4] = tested on: C. difficile strain EDN0008; assay: Time-kill assay against C. difficile; format: cell-based, Clostridioides difficile
[5] = tested on: E. faecium strain Aus0085; assay: Time-kill assay against E. faecium; format: cell-based, Enterococcus faecium
Caco-2 cell monolayers = assay: Caco-2 cell permeability; format: in vitro ADME
VREfm [6] = details: range of clinically relevant E. faecium strains; cited from earlier work
HepG2 = details: cited from earlier work
human erythrocytes [7] = details: cited from earlier work
Caco-2 cell permeability = format: in vitro ADME; details: human, Caco-2, pH 7.4
[8] = exposure to 4 μg/mL, up to 48 h

Compound: CC(CN)c1ccc(Oc2ccc(-c3noc(-c4ccc(O)cc4)n3)cc2)cc1.Cl (racemic) [15f, (RS)-4-(3-(4-(4-(1-Aminopropan-2-yl)phenoxy)phenyl)-1,2,4-oxadiazol-5-yl)phenol Hydrochloride]
- fold loss in potency against C. difficile (C. difficile; compared with the ethyl linker 15e): 5 fold

Compound: O=C(O)CCc1ccc(Oc2ccc(-c3noc(-c4ccc(O)cc4)n3)cc2)cc1 [9g, 3-(4-(4-(5-(4-Hydroxyphenyl)-1,2,4-oxadiazol-3-yl)phenoxy)phenyl)propanoic Acid]
- fold loss in potency against C. difficile (C. difficile; 4 position versus same substituent at 2 and 3 positions / analogue 1): 4 fold

Compound: Cl.NCc1ccccc1Oc1ccc(-c2noc(-c3ccc(O)cc3)n2)cc1 [15a, 4-(3-(4-(2-(Aminomethyl)phenoxy)phenyl)-1,2,4-oxadiazol-5-yl)phenol Hydrochloride]
- fold loss in activity against E. faecium (VREfm [1]): 4 fold

Compound: Cl.NCCc1ccccc1Oc1ccc(-c2noc(-c3ccc(O)cc3)n2)cc1 [15b, 4-(3-(4-(2-(2-Aminoethyl)phenoxy)phenyl)-1,2,4-oxadiazol-5-yl)phenol Hydrochloride]
- fold loss in activity against E. faecium (VREfm [1]): 4 fold

Compound: Cl.NCc1ccc(Oc2ccc(-c3noc(-c4ccc(O)cc4)n3)cc2)cc1 [15d, 4-(3-(4-(4-(Aminomethyl)phenoxy)phenyl)-1,2,4-oxadiazol-5-yl)phenol Hydrochloride]
- fold loss in activity against E. faecium (VREfm [1]): 2 fold

Compound: Cl.NCCc1ccc(Oc2ccc(-c3noc(-c4ccc(O)cc4)n3)cc2)cc1 [15e, 4-(3-(4-(4-(2-Aminoethyl)phenoxy)phenyl)-1,2,4-oxadiazol-5-yl)phenol Hydrochloride]
- fold loss in activity against E. faecium (VREfm [1]): 2 fold
- AUC(0-inf) [2]: 0.9 ± 0.22 µM·h
- Cmax [2]: 160 ± 38 nM
- Tmax [2]: 2.5 h
- half-life [2]: 2 ± 0.3 h
- % dose in urine (0–48 h) [2]: 0.08 ± 0.03%
- concentration leading to substantial levels of haemolysis (human erythrocytes [3]): ≥ 64 µg/mL
- time to 100% kill of C. difficile [4]: ≤ 3 h
- time to 100% kill of VREfm ([5]; 4 μg/mL): ≤ 24 h
- time to 100% kill of VREfm ([5]; 8 μg/mL (2× MIC of 15e)): ≤ 1 h
- regrowth of VREfm in time-kill assay [5, 8]: remained undetectable
- regrowth of VREfm in time-kill assay ([5]; exposure to 8 μg/mL): no rebounding growth observed

Compound: Cl.NCCCc1ccc(Oc2ccc(-c3noc(-c4ccc(O)cc4)n3)cc2)cc1 [15h, 4-(3-(4-(4-(3-Aminopropyl)phenoxy)phenyl)-1,2,4-oxadiazol-5-yl)phenol Hydrochloride]
- fold increase in activity against E. faecium (VREfm [1]; propylamine versus ethylamine linker (15e)): 2 fold

Compound: C[N+](C)(C)CCc1ccc(Oc2ccc(-c3noc(-c4ccc(O)cc4)n3)cc2)cc1.[I-] [26a, 2-(4-(4-(5-(4-Hydroxyphenyl)-1,2,4-oxadiazol-3-yl)phenoxy)phenyl)-N,N,N-trimethylethan-1-aminium Iodide]
- fold decrease in activity against E. faecium (VREfm [1]; compared with the primary amine 15e): 2 fold
- AUC(0-inf) [2]: 0.28 ± 0.27 µM·h
- Cmax [2]: 39 ± 46 nM
- Tmax [2]: 2.8 ± 2 h
- half-life [2]: 5.3 ± 2.1 h
- % dose in urine (0–48 h) [2]: 0.06 ± 0.03%
- permeability across Caco-2 cell monolayer (in words) (Caco-2 cell monolayers; not detected in acceptor chamber, fully recovered in donor chamber): complete impermeability; also recorded: no detectable permeability

Compound: CN[C@H](CC(C)C)C(=O)N[C@H]1C(=O)N[C@@H](CC(N)=O)C(=O)N[C@H]2C(=O)N[C@H]3C(=O)N[C@H](C(=O)N[C@H](C(=O)O)c4cc(O)cc(O)c4-c4cc3ccc4O)[C@H](O)c3ccc(c(Cl)c3)Oc3cc2cc(c3O[C@@H]2O[C@H](CO)[C@@H](O)[C@H](O)[C@H]2O[C@H]2C[C@](C)(N)[C@H](O)[C@H](C)O2)Oc2ccc(cc2Cl)[C@H]1O [Vancomycin, vancomycin, reference compound]
- C. difficile MIC (C. difficile; broth microdilution, 48 h anaerobic, biological triplicate): 2 µg/mL
- killing activity in time-kill assay ([4]; C. difficile EDN0008, 1 at ≥2 × MIC (12–48 μg/mL), vancomycin 8 μg/mL): bacteriostatic activity

Compound: Oc1ccc(-c2nc(-c3ccc(Oc4ccccc4)cc3)no2)cc1 [compound 1, 4-(3-(4-Phenoxyphenyl)-1,2,4-oxadiazol-5-yl)phenol]
- E. faecium MIC90 (VREfm [6]): 2 µg/mL
- HepG2 viability (HepG2; at concentrations higher than 2 μg/mL): reduced viability
- toxicity against HepG2 (HepG2; at the E. faecium MIC90 (2 μg/mL)): not toxic
- concentration leading to haemolysis in human erythrocytes (human erythrocytes [7]): > 64 µg/mL
- killing activity in time-kill assay [4]: rapid bactericidal activity
- time to 100% kill of VREfm ([5]; 4 μg/mL): ≤ 24 h
- time to 100% kill of VREfm ([5]; 8 μg/mL (2× MIC of 15e)): ≤ 1 h
- regrowth of VREfm in time-kill assay [5, 8]: rebounding growth of VREfm was observed after 48 h
- regrowth of VREfm in time-kill assay ([5]; exposure to 8 μg/mL): no rebounding growth observed

Compound: CC(C)NCC(O)COc1cccc2ccccc12 (centres unmarked) [propranolol]
- Papp A→B at 120 min (Caco-2 cell permeability): 42 ± 2.5 ×10⁻⁶ cm/s

Compound: COC(=O)c1ccccc1-c1c2ccc(=N)cc-2oc2cc(N)ccc12 [rhodamine 123]
- Papp A→B at 120 min (Caco-2 cell permeability): 1.6 ± 0.13 ×10⁻⁶ cm/s
- Papp B→A at 120 min (Caco-2 cell permeability): 12 ± 2.7 ×10⁻⁶ cm/s
- efflux ratio at 120 min (Caco-2 cell permeability): 7.3

Compound: lucifer yellow
- Papp (Caco-2 cell monolayers; low permeability marker, acceptor solution): < 1 10^–6 cm/s
